Data published in publication PMC10157846 (ACS Omega, 2023).
Each block holds one compound with its values, some of them ahead of it.

How the values were obtained:
HEK-293T cells = test: Cell viability, parallel CellTiter-Glo assay; assay type: cell-based, human; conditions: HEK-293T cells stably expressing GFP-ODC, 8-point titration
GFP-ODC [1] = test: Cell-based GFP-ODC AlphaLISA; set-up: species or system human; conditions: for IC50: Homo sapiens, HEK-293T, read-out: IC50 of the AlphaLISA signal; for reduction of the GFP-ODC AlphaLISA signal: 8-point titration, fresh powder stocks
Method in brief: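 HEK-293T cells stably expressing GFP-ODC, from a flow-sorted medium-GFP expressor pool, were plated at 10,000 cells/well in phenol red-free DMEM and dosed with compound or DMSO at plating. Cells were lysed in Surefire lysis buffer with shaking for 30 min at RT. Biotinylated anti-ODC plus anti-GFP acceptor bead (10× mix) went on for 1 h in the dark, then streptavidin donor bead for 30 min. Alpha signal read. Wells without anti-ODC served as negative control.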

26S proteasome = test: Small peptide; assay type: biochemical; conditions: only at the highest concentration
GFP-ODC [2] = test: Cellular degradation of GFP-ODC; assay type: cell-based, human; conditions: 16 h, HEK-293T stably expressing GFP-ODC
Method in brief: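 HEK-293T stably expressing GFP-ODC were grown to 80% confluency in 60 mm plates and treated 16 h with compound or DMSO. Controls: 5 μM bortezomib, 20 μM chlorpromazine. Cells were pelleted, PBS-washed and lysed in RIPA with protease inhibitors (20 min on ice). Western blot followed; only the full-length 75 kDa GFP-ODC band was quantified, in triplicate.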

[3] = system: human constitutive 20S proteasome; test: Small peptide; assay type: biochemical; conditions: for max fold increase, chymotrypsin-like site: Suc-LLVY-AMC; for max fold increase, caspase-like site: Z-LLE-AMC
Method in brief: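 Human constitutive 20S proteasome (1 nM) in 38 mM Tris-HCl, 100 mM NaCl, pH 7.8 was preincubated with compound (8-point, 1.25–80 μM) at 37 °C. AMC substrates were added alone (final Suc-LLVY-AMC 20 µM, Z-LLE-AMC 20 µM, Boc-LRR-AMC 40 μM) or combined (6.67 μM each final). Fluorescence (380/460 nm) was read over 1 h at 37 °C. Hydrolysis rate was expressed as fold change versus vehicle.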

[4] = Cell viability, parallel CellTiter-Glo assay; assay type: cell-based, human; conditions: human, HEK-293T cells stably expressing GFP-ODC
EGFR = conditions: read-out: IC50 for EGFR tyrosine kinase inhibition; reported value; cited from earlier work
[5] = system: purified human 20S proteasome; test: In vitro degradation of α-synuclein by purified 20S proteasome; assay type: biochemical; conditions: 3 h, compared to untreated proteasome
Method in brief: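 Purified human 20S proteasome in 50 mM HEPES, 5 mM DTT, pH 7.2 was preincubated with compound or DMSO for 45 min at 37 °C. Purified α-synuclein was then added and incubated 3 h at 37 °C; final reaction was 0.3 μM α-synuclein and 10 nM proteasome. GAPDH (0.5 μM) was added as loading control. α-Synuclein remaining was quantified by western blot versus DMSO.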

[6] = Solubility observed in the AlphaLISA dose response; assay type: physicochemical; conditions: at higher concentrations of the dose response
K48 ubiquitin = test: Cellular K48 ubiquitin levels; assay type: cell-based, human; conditions: same cell lysates as the GFP-ODC western blot
[7] = combination of the three fluorogenic peptide probes

SMILES: O=C(N/N=C/c1ccc([N+](=O)[O-])o1)c1ccc(O)cc1 [nifuroxazide]
cell cytotoxicity (HEK-293T cells): low cytotoxicity

IC50 (GFP-ODC [1]): 4.8 µM
SMILES: CCN(CC)CCCC(C)Nc1c2ccc(Cl)cc2nc2ccc(OC)cc12 (centres unmarked) [Quinacrine]

activation of the 26S proteasome (26S proteasome): 2 fold | overall max fold increase of 20S proteasome activity [3, 7]: 6.3 fold
SMILES: CN(C)CCCN1c2ccccc2Sc2ccc(Cl)cc21 [CPZ, chlorpromazine]
full-length GFP-ODC remaining (GFP-ODC [2]; 20 μM compound): 97% | catalytic sites of the 20S proteasome activated ([3]; individual fluorogenic peptide substrates): only activated the chymotrypsin-like site

SMILES: CCN(CC)CCNc1ccc(CO)c2sc3ccccc3c(=O)c12 [Hycanthone]
CC50 [4]: 69.7 µM | IC50 (GFP-ODC [1]): 15.1 µM

SMILES: COc1cc2nc(N3CCN(C(=O)c4ccco4)CC3)nc(N)c2cc1OC [prazosin]
activation of the 26S proteasome (26S proteasome): 2.5- to 3 fold | full-length GFP-ODC remaining (GFP-ODC [2]; 20 μM compound): 84% | max fold increase, chymotrypsin-like site [3]: 3.5 fold | max fold increase, caspase-like site [3]: 5.8 fold | overall max fold increase of 20S proteasome activity [3, 7]: 4.5 fold | reduction of the GFP-ODC AlphaLISA signal (GFP-ODC [1]): did not reduce the AlphaLISA signal below 50% (Figure S2) or did not reduce the AlphaLISA signal without significant cell death

SMILES: CC(C)[C@]12O[C@H]1[C@@H]1O[C@]13[C@]1(O[C@H]1C[C@H]1C4=C(CC[C@@]13C)C(=O)OC4)[C@@H]2O [triptolide]
reduction of the GFP-ODC AlphaLISA signal (GFP-ODC [1]): significantly decreased the AlphaLISA signal but not in a dose-dependent manner

SMILES: CC(C)C[C@H]1C(=O)N2CCC[C@H]2[C@]2(O)O[C@](NC(=O)[C@@H]3C=C4c5cccc6[nH]c(Br)c(c56)C[C@H]4N(C)C3)(C(C)C)C(=O)N12 [bromocriptine]
reduction of the GFP-ODC AlphaLISA signal (GFP-ODC [1]): did not reduce the AlphaLISA signal below 50% (Figure S2) or did not reduce the AlphaLISA signal without significant cell death

SMILES: CC(=O)S[C@@H]1CC2=CC(=O)CC[C@]2(C)[C@H]2CC[C@@]3(C)[C@@H](CC[C@@]34CCC(=O)O4)[C@H]12 [spironolactone]
cell cytotoxicity (HEK-293T cells): low cytotoxicity

SMILES: COC(=O)C[C@](O)(CCCC(C)(C)O)C(=O)O[C@@H]1C(OC)=C[C@]23CCCN2CCc2cc4c(cc2[C@H]13)OCO4 [homoharringtonine]
reduction of the GFP-ODC AlphaLISA signal (GFP-ODC [1]): significantly decreased the AlphaLISA signal but not in a dose-dependent manner

activation of the 26S proteasome (26S proteasome): 2.5- to 3 fold | max fold increase, trypsin-like site ([3]; Boc-LRR-AMC): 5.9 fold | max fold increase, chymotrypsin-like site [3]: 5.1 fold | max fold increase, caspase-like site [3]: 3.1 fold | overall max fold increase of 20S proteasome activity [3, 7]: 5.7 fold | EC200, concentration at which the rate of proteolysis was doubled compared to the vehicle control ([3]; combination of the three fluorogenic peptide probes, 1 nM 20S): 12 µM | α-synuclein remaining ([5]; 10 μM compound): 68% | α-synuclein remaining ([5]; 20 μM compound): 48% | solubility [6]: poor solubility at higher concentrations | IC50 (GFP-ODC [1]): 5.4 µM
SMILES: C#Cc1cccc(Nc2ncnc3cc(OCCOC)c(OCCOC)cc23)c1 [erlotinib]
IC50 (EGFR): 0.002 µM | full-length GFP-ODC remaining (GFP-ODC [2]; 10 μM compound): 34% | full-length GFP-ODC remaining (GFP-ODC [2]; 20 μM compound): 16% | cell cytotoxicity (HEK-293T cells): no significant cell cytotoxicity | effect on K48 ubiquitin / levels of ubiquitinylated proteins (K48 ubiquitin): no impact on the levels of ubiquitinylated proteins

SMILES: CN1CCN(CC/C=C2/c3ccccc3Sc3ccc(S(=O)(=O)N(C)C)cc32)CC1 [thiothixene]
reduction of the GFP-ODC AlphaLISA signal (GFP-ODC [1]): did not reduce the AlphaLISA signal below 50% (Figure S2) or did not reduce the AlphaLISA signal without significant cell death

SMILES: CNCCC(Oc1ccc(C(F)(F)F)cc1)c1ccccc1 (centres unmarked) [fluoxetine]
reduction of the GFP-ODC AlphaLISA signal (GFP-ODC [1]): did not reduce the AlphaLISA signal below 50% (Figure S2) or did not reduce the AlphaLISA signal without significant cell death
